ChEMBL document CHEMBL4689842, “EUbOPEN Chemogenomics Library wave 1” (2021)
Where “and” joins values, the source holds several entries; their conditions need not be identical. Equal values may be shown once.

Tested on: U2OS
Experiment: Multiplex assay against U2OS
Type: toxicity, cell-based
Conditions: human
In short: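 Compound was added to live cells that had been stained at seeding with Hoechst33342, BioTracker Green Microtubule Cytoskeleton Dye, MitoTracker Red and Annexin V Alexa Fluor 680, and imaging followed on a CQ1 microscope at 37°C and 5% CO2. CellPathfinder machine-learning gating divided cells into Hoechst high-intensity objects or normal cells, normal cells into healthy, pyknosed or fragmented nuclei, and pyknosed cells into mitotic or apoptotic. Tubulin, mitochondrial-mass and membrane-permeability phenotypes are per cents of healthy-nucleus cells.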

[1] = 12 h, 1 µM, compound concentration 1 uM, replicate 1
[2] = 12 h, 1 µM, compound concentration 1 uM, replicate 2
[3] = 12 h, 10 µM, compound concentration 10 uM, replicate 1
[4] = 12 h, 10 µM, compound concentration 10 uM, replicate 2
[5] = 24 h, 1 µM, compound concentration 1 uM, replicate 1
[6] = 24 h, 1 µM, compound concentration 1 uM, replicate 2
[7] = 24 h, 10 µM, compound concentration 10 uM, replicate 1
[8] = 24 h, 10 µM, compound concentration 10 uM, replicate 2
[9] = 48 h, 10 µM, compound concentration 10 uM, replicate 1
[10] = 48 h, 10 µM, compound concentration 10 uM, replicate 2

Q: What does the source list for CC(C)Oc1ccc(C(=O)N[C@H](CNC(=O)CN(C)C)Cc2ccc(-c3cn4cccc([C@H](C)O)c4n3)cc2)cc1Cl [GSK-923295A]?
A: Population Apoptotic (%) [1]: 27%; Population Fragmented Nuclei (%) [1]: 9%; Population Healthy Nuclei (%) [1]: 75%; Population Hoechst High Intensity Objects (%) [1]: 1%; Population Membrane Permeable-Phenotype (%) [1]: 33%; Population Mitochondria Different-Phenotype (%) [1]: 23%; Population Mitotic Cells (%) [1]: 72%; Population Normal (%) [1]: 98%; Population Pyknosed Nuclei (%) [1]: 15%; Population Tubulin-Different-Phenotype (%) [1]: 14%; Total Cell Count [1]: 253; Population Apoptotic (%) [2]: 21%; Population Fragmented Nuclei (%) [2]: 11%; Population Healthy Nuclei (%) [2]: 66%; Population Hoechst High Intensity Objects (%) [2]: 11%; Population Membrane Permeable-Phenotype (%) [2]: 29%; Population Mitotic Cells (%) [2]: 78%; Population Normal (%) [2]: 88%; Population Pyknosed Nuclei (%) [2]: 22%; Population Tubulin-Different-Phenotype (%) [2]: 19%; Total Cell Count [2]: 153; Population Apoptotic (%) [3]: 48% and 53%; Population Fragmented Nuclei (%) [3]: 9% and 14%; Population Healthy Nuclei (%) [3]: 75% and 62%; Population Hoechst High Intensity Objects (%) [3]: 3% and 11%; Population Membrane Permeable-Phenotype (%) [3]: 31% and 19%; Population Mitochondria Different-Phenotype (%) [3]: 37% and 93%; Population Mitotic Cells (%) [3]: 51% and 46%; Population Normal (%) [3]: 96% and 88%; Population Pyknosed Nuclei (%) [3]: 15% and 23%; Population Tubulin-Different-Phenotype (%) [3]: 98% and 97%; Total Cell Count [3]: 146 and 119; Population Apoptotic (%) [4]: 30% and 33%; Population Fragmented Nuclei (%) [4]: 32%; Population Healthy Nuclei (%) [4]: 73% and 51%; Population Hoechst High Intensity Objects (%) [4]: 2%; Population Membrane Permeable-Phenotype (%) [4]: 30% and 56%; Population Mitochondria Different-Phenotype (%) [4]: 89% and 67%; Population Mitotic Cells (%) [4]: 69% and 66%; Population Normal (%) [4]: 97%; Population Pyknosed Nuclei (%) [4]: 17% and 16%; Population Tubulin-Different-Phenotype (%) [4]: 100%; Total Cell Count [4]: 76 and 116; Population Apoptotic (%) [5]: 24%; Population Fragmented Nuclei (%) [5]: 18%; Population Healthy Nuclei (%) [5]: 61%; Population Hoechst High Intensity Objects (%) [5]: 2%; Population Membrane Permeable-Phenotype (%) [5]: 28%; Population Mitochondria Different-Phenotype (%) [5]: 19%; Population Mitotic Cells (%) [5]: 75%; Population Normal (%) [5]: 97%; Population Pyknosed Nuclei (%) [5]: 19%; Population Tubulin-Different-Phenotype (%) [5]: 13%; Total Cell Count [5]: 249; Population Apoptotic (%) [6]: 29%; Population Fragmented Nuclei (%) [6]: 13%; Population Healthy Nuclei (%) [6]: 72%; Population Hoechst High Intensity Objects (%) [6]: 10%; Population Membrane Permeable-Phenotype (%) [6]: 19%; Population Mitochondria Different-Phenotype (%) [6]: 22%; Population Mitotic Cells (%) [6]: 70%; Population Normal (%) [6]: 89%; Population Pyknosed Nuclei (%) [6]: 14%; Population Tubulin-Different-Phenotype (%) [6]: 15%; Total Cell Count [6]: 136; Population Apoptotic (%) [7]: 78% and 72%; Population Fragmented Nuclei (%) [7]: 12% and 17%; Population Healthy Nuclei (%) [7]: 56% and 61%; Population Hoechst High Intensity Objects (%) [7]: 4% and 9%; Population Membrane Permeable-Phenotype (%) [7]: 45% and 40%; Population Mitochondria Different-Phenotype (%) [7]: 66% and 88%; Population Mitotic Cells (%) [7]: 21% and 27%; Population Normal (%) [7]: 95% and 90%; Population Pyknosed Nuclei (%) [7]: 31% and 20%; Population Tubulin-Different-Phenotype (%) [7]: 97%; Total Cell Count [7]: 171 and 128; Population Apoptotic (%) [8]: 60% and 35%; Population Fragmented Nuclei (%) [8]: 33% and 11%; Population Healthy Nuclei (%) [8]: 33% and 64%; Population Hoechst High Intensity Objects (%) [8]: 6% and 2%; Population Membrane Permeable-Phenotype (%) [8]: 64% and 53%; Population Mitochondria Different-Phenotype (%) [8]: 75% and 96%; Population Mitotic Cells (%) [8]: 39% and 65%; Population Normal (%) [8]: 93% and 97%; Population Pyknosed Nuclei (%) [8]: 33% and 24%; Population Tubulin-Different-Phenotype (%) [8]: 100%; Total Cell Count [8]: 133 and 72; Population Apoptotic (%) [9]: 66%; Population Fragmented Nuclei (%) [9]: 18%; Population Healthy Nuclei (%) [9]: 41%; Population Hoechst High Intensity Objects (%) [9]: 10%; Population Membrane Permeable-Phenotype (%) [9]: 49%; Population Mitochondria Different-Phenotype (%) [9]: 85%; Population Mitotic Cells (%) [9]: 33%; Population Normal (%) [9]: 89%; Population Pyknosed Nuclei (%) [9]: 40%; Population Tubulin-Different-Phenotype (%) [9]: 97%; Total Cell Count [9]: 133; Population Apoptotic (%) [10]: 73%; Population Fragmented Nuclei (%) [10]: 9%; Population Healthy Nuclei (%) [10]: 43%; Population Hoechst High Intensity Objects (%) [10]: 7%; Population Membrane Permeable-Phenotype (%) [10]: 81%; Population Mitochondria Different-Phenotype (%) [10]: 96%; Population Mitotic Cells (%) [10]: 26%; Population Normal (%) [10]: 92%; Population Pyknosed Nuclei (%) [10]: 46%; Population Tubulin-Different-Phenotype (%) [10]: 100%; Total Cell Count [10]: 86
